Test results reported in ChEMBL document CHEMBL1147465, “Nucleic acid-binding ligands identify new mechanisms to inhibit telomerase” (Bioorg Med Chem Lett, 2004).

How the values were obtained:
[1] = target: Telomerase reverse transcriptase (Homo sapiens) (UniProt O14746); test: Inhibition of human telomerase before assembly using recombinant hTR and hTERT at 50 uM
Outline: (§1)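 Telomerase reconstituted from in vitro transcribed hTR and hTERT translated in vitro in rabbit reticulocyte lysate. Line 2: ligand added to hTR plus hTERT before a 90 min assembly incubation in lysate. Line 1: ligand added to telomerase already assembled in lysate.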

Tetrahymena thermophila [2] = test: Inhibition of telomerase before assembly using recombinant Tetraymena thermophilia TR and TERT at 50 uM
Tetrahymena thermophila [3] = test: Inhibition of telomerase after assembly using recombinant Tetraymena thermophilia TR and TERT at 50 uM
Euplotes aediculatus = test: Inhibition of purified telomerase of Euplotes aediculatus at 50 uM
Outline: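 Endogenous telomerase purified from E. aediculatus, tested in a direct activity assay with inhibitor at 50 µM.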

[4] = target: Telomerase reverse transcriptase (Homo sapiens) (UniProt O14746); test: Inhibition of human telomerase after assembly using recombinant hTR and hTERT at 50 uM; outline: as §1

Telomerase reverse transcriptase (Homo sapiens), sequence (O14746 whole entry): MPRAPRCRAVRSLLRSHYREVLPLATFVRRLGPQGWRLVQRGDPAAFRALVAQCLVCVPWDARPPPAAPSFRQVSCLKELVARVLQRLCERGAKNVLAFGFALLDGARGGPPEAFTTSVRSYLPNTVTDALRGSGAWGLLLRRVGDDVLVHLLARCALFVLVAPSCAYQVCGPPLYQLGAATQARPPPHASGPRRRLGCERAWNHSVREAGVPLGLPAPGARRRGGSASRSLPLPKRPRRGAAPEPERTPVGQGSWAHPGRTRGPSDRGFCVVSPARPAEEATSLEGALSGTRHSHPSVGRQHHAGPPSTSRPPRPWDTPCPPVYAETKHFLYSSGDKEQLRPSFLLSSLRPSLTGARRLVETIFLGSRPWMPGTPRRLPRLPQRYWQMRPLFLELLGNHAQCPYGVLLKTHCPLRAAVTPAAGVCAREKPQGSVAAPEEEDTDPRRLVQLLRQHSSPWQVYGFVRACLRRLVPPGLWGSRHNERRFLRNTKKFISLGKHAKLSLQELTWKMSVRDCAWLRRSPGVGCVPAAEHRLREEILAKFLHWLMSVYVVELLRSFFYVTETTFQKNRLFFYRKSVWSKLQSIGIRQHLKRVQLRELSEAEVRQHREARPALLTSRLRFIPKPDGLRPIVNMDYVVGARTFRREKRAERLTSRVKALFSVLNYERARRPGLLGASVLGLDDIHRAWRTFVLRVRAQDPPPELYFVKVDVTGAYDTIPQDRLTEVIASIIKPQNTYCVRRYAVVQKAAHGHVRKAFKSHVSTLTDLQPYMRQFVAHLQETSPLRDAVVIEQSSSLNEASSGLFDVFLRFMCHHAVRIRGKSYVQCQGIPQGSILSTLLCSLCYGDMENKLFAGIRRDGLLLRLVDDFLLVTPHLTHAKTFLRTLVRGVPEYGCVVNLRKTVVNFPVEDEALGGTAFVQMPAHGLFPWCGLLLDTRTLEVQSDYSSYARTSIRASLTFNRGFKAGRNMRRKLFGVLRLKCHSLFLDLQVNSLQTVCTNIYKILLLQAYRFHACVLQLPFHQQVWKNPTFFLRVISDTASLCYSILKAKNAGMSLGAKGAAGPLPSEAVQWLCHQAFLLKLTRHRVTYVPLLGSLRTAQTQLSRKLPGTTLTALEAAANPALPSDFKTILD

Row | Compound | inhibition [1] | inhibition (Tetrahymena thermophila [2]) | inhibition (Tetrahymena thermophila [3]) | inhibition (Euplotes aediculatus) | inhibition [4]
1 | CN[C@@H]1C[C@H](N)[C@@H](O)[C@H](O[C@H]2O[C@H](CO)[C@H](O)[C@@H]3O[C@@]4(O[C@@H]23)O[C@H]([C@H](N)CO)[C@H](O)[C@H](O)[C@H]4O)[C@H]1O | 0% | 0% | 0% | 0% | –
2 | CCN(CC)CCCC(C)Nc1c2ccc(Cl)cc2nc2ccc(OC)cc12 (centres undefined) | 82% | 93% | 80% | 75% | 50%
3 | CN1CCN(c2ccc3[nH]c(-c4ccc5[nH]c(-c6ccc(O)cc6)nc5c4)nc3c2)CC1 | 81% | 50% | 15% | 86% | 34%
4 | NCC[C@H](O)C(=O)N[C@@H]1C[C@H](N)[C@@H](O[C@H]2O[C@H](CN)[C@@H](O)[C@H](O)[C@H]2O)[C@H](O)[C@H]1O[C@H]1O[C@H](CO)[C@@H](O)[C@H](N)[C@H]1O | 25% | 0% | 0% | 0% | –
5 | CN[C@@H]1[C@H](O)[C@H](NC)[C@H]2O[C@@]3(O)C(=O)C[C@@H](C)O[C@H]3O[C@@H]2[C@H]1O | 0% | 0% | 0% | 0% | –
6 | NC[C@@H]1O[C@H](O[C@H]2[C@@H](O)[C@H](O[C@@H]3[C@@H](O)[C@H](N)C[C@H](N)[C@H]3O[C@H]3O[C@H](CO)[C@@H](O)C[C@H]3N)O[C@@H]2CO)[C@H](N)[C@@H](O)[C@@H]1O[C@H]1O[C@H](CO)[C@@H](O)[C@H](O)[C@@H]1O | 50% | 0% | 0% | 10% | 12%
7 | Cn1cc(NC(=O)c2cc(NC(=O)c3cc(NC=O)cn3C)cn2C)cc1C(=O)NCCC(=N)N | 10% | 0% | 0% | 75% | –
8 | CN(C)[C@@H]1C(O)=C(C(N)=O)C(=O)[C@@]2(O)C(O)=C3C(=O)c4c(O)cccc4[C@@](C)(O)[C@H]3C[C@@H]12 | 10% | 0% | 0% | 0% | –
9 | N=C(N)c1ccc(-c2cc3ccc(C(=N)N)cc3[nH]2)cc1 | 90% | 70% | 70% | 0% | 72%
10 | CN[C@@H]1[C@@H](O[C@H]2O[C@H](CO)[C@@H](N)[C@H](O)[C@H]2O)OC2C[C@@H](N)[C@@H](O[C@H]3[C@H](O)[C@@H](O)[C@H](N)C[C@@H]3N)OC2[C@@H]1O (some centres undefined) | 30% | 0% | 0% | 0% | –
11 | GENTAMICIN | 64% | 0% | 0% | 0% | 19%
12 | NC[C@@H]1O[C@H](O[C@H]2[C@@H](O)[C@H](O[C@@H]3[C@@H](O)[C@H](N)C[C@H](N)[C@H]3O[C@H]3O[C@H](CO)[C@@H](O)[C@H](O)[C@H]3N)O[C@@H]2CO)[C@H](N)[C@@H](O)[C@@H]1O | 60% | 0% | 0% | 0% | 29%
13 | Nc1ccc2cc3ccc(N)cc3nc2c1 | 95% | 90% | 90% | 52% | 90%
